Assays:
Leishmania infantum [1] = experiment: Percentage of activity against Leishmania infantum 6.25 uM; format: functional
Outline: (§1)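 Starch-stimulated mouse peritoneal macrophages, 30 000/well, infected after 24 h with spleen-derived L. infantum amastigotes (10:1) together with 2-fold drug dilutions (12.5–1.56 µM). Incubated 7 days at 37 °C, 5% CO2. Wright-stained slides scored microscopically as % reduction of total parasite load or of infected macrophages. Uninfected treated cultures judged microscopically for macrophage toxicity.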

Leishmania infantum [2] = experiment: Percentage of activity against Leishmania infantum at 1.56 uM; format: functional; outline: as §1
Leishmania infantum [3] = experiment: In Vitro evaluation for the percentage of activity towards Leishmania infantum at 12.5 uM Concentration; format: functional; outline: as §1
Leishmania infantum [4] = experiment: Percentage of activity against Leishmania infantum at 3.13 uM; format: functional; outline: as §1
MRC5 [5] = experiment: Cytotoxicity on MRC-5 cells at 12.5 uM; format: functional; details: Homo sapiens
Outline: (§2)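 MRC-5 human diploid embryonic lung cells seeded at 5 000/well, washed after 24 h, then given 2-fold drug dilutions (25, 12.5, 6.25, 3.13 µM) in RPMI + 5% FCS, final DMSO below 0.5%. Incubated 7 days at 37 °C, 5% CO2. MTT colorimetric read-out, scored as % reduction of absorbance at 540 nm versus untreated controls.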

MRC5 [6] = experiment: Cytotoxicity on MRC-5 cells at 25 uM; format: functional; details: Homo sapiens; outline: as §2
MRC5 [7] = experiment: Cytotoxicity on MRC-5 cells at 3.13 uM; format: functional; details: Homo sapiens; outline: as §2
MRC5 [8] = experiment: Cytotoxicity on MRC-5 cells at 6.25 uM; format: functional; details: Homo sapiens; outline: as §2
Plasmodium falciparum [9] = experiment: Parasite growth inhibition against Plasmodium falciparum W2; format: functional, organism-based
Outline: (§3)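 Asynchronous cultures of each strain on human erythrocytes (0.5% parasitemia, 1% final hematocrit) were exposed to serially diluted drug for 24 h at 37 °C. Then 0.5 µCi [3H]hypoxanthine per well was added for 24 h. Incorporation was compared with a drug-free control on the same plate. IC50 was taken from the concentration-response curve as the mean of several independent experiments. DMSO was at most 0.1%.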

Plasmodium falciparum [10] = experiment: Parasite growth inhibition against Plasmodium falciparum F32A; format: functional, organism-based; outline: as §3
Plasmodium falciparum [11] = experiment: Parasite growth inhibition against Plasmodium falciparum FCM29; format: functional, organism-based; outline: as §3
Plasmodium falciparum [12] = experiment: Parasite growth inhibition against Plasmodium falciparum FCR3; format: functional, organism-based; outline: as §3
Plasmodium falciparum [13] = experiment: In vitro sensitivity for Plasmodium falciparum FcB1R; format: functional, organism-based
Outline: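 Asynchronous P. falciparum cultures in human erythrocytes (0.5% parasitemia, 1% haematocrit) exposed to serially diluted drug for 24 h at 37 °C. [3H]hypoxanthine (0.5 µCi/well) then added for a further 24 h. Uptake compared with drug-free controls on the same plate. IC50 taken from the concentration–response curve, averaged over independent experiments. DMSO ≤0.1%.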

Plasmodium falciparum [14] = experiment: Parasite growth inhibition against Plasmodium falciparum GP1; format: functional, organism-based; outline: as §3
Plasmodium falciparum [15] = experiment: Parasite growth inhibition against Plasmodium falciparum K1; format: functional, organism-based; outline: as §3
Trypanosoma cruzi [16] = experiment: Percentage of activity against Trypanosoma cruzi at 12.5 uM; format: functional
Outline: (§4)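 Mouse peritoneal macrophages, 30 000/well, infected after 24 h with about 100 000 T. cruzi trypomastigotes per well plus 2-fold drug dilutions (12.5–1.56 µM). Incubated 4 days at 37 °C, 5% CO2. Methanol-fixed, Giemsa-stained and scored microscopically as % reduction of total parasite load (free trypomastigotes plus intracellular amastigotes) versus untreated controls.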

Trypanosoma cruzi [17] = experiment: Percentage of activity against Trypanosoma cruzi at 3.13 uM; format: functional; outline: as §4
Trypanosoma cruzi [18] = experiment: Percentage of activity against Trypanosoma cruzi at 6.25 uM Concentration; format: functional; outline: as §4
Trypanosoma brucei [19] = experiment: Percentage of activity against Trypanosoma brucei at 6.25 uM; format: functional
Outline: (§5)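 Bloodstream-form T. brucei in HMI-9 medium, 10 000 parasites/well, exposed to 12.5, 6.25, 3.13 and 1.56 µM drug for 4 days. Read-out is % inhibition of parasite multiplication. Macrophage toxicity judged on mouse primary peritoneal macrophages.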

Trypanosoma brucei [20] = experiment: Percentage of activity against Trypanosoma brucei at 12.5 uM; format: functional; outline: as §5
Trypanosoma brucei [21] = experiment: Percentage of activity against Trypanosoma brucei at 1.56 uM; format: functional; outline: as §5
Trypanosoma brucei [22] = experiment: Percentage of activity against Trypanosoma brucei at 3.13 uM; format: functional; outline: as §5
Plasmodium falciparum [23] = experiment: Growth inhibition of chloroquine-sensitive Plasmodium falciparum 3D7
Leishmania infantum [24] = experiment: In Vitro evaluation for the percentage of activity towards Leishmania infantum at 3.13 uM Concentration; Toxic upon mouse primary peritoneal macrophages; format: functional, organism-based; outline: as §1
Leishmania infantum [25] = experiment: Percentage of activity against Leishmania infantum at 6.25 uM; Toxic upon mouse primary peritoneal macrophages; format: functional, organism-based; outline: as §1
Leishmania infantum [26] = experiment: In Vitro evaluation for the percentage of activity towards Leishmania infantum at 1.56 uM Concentration; Toxic upon mouse primary peritoneal macrophages; format: functional, organism-based; outline: as §1
Leishmania infantum [27] = experiment: Percentage of activity against Leishmania infantum at 12.5 uM Concentration; Toxic upon mouse primary peritoneal macrophages; format: functional, organism-based; outline: as §1
Trypanosoma cruzi [28] = experiment: Percentage of activity against Trypanosoma cruzi at 1.56 uM; format: functional; outline: as §4
Trypanosoma cruzi [29] = experiment: Percentage of activity against Trypanosoma cruzi at 12.5 uM; Toxic upon mouse primary peritoneal macrophages; format: functional, organism-based; outline: as §4
Trypanosoma cruzi [30] = experiment: In Vitro evaluation for the percentage of activity towards Trypanosoma cruzi at 3.13 uM Concentration; Toxic upon mouse primary peritoneal macrophages; format: functional, organism-based; outline: as §4
Trypanosoma cruzi [31] = experiment: In Vitro evaluation for the percentage of activity towards Trypanosoma cruzi at 6.25 uM Concentration; Toxic upon mouse primary peritoneal macrophages; format: functional, organism-based; outline: as §4
Trypanosoma brucei [32] = experiment: In Vitro evaluation for the percentage of activity towards Trypanosoma brucei at 12.5 uM Concentration; Toxic upon mouse primary peritoneal macrophages; format: functional, organism-based; outline: as §5
Trypanosoma cruzi [33] = experiment: In Vitro evaluation for the percentage of activity towards Trypanosoma cruzi at 1.56 uM Concentration; Toxic upon mouse primary peritoneal macrophages; format: functional; outline: as §4
Plasmodium falciparum [34] = experiment: Inhibition of Plasmodium falciparum 3D7
Plasmodium falciparum [35] = experiment: Inhibition of Plasmodium falciparum W2
Plasmodium falciparum [36] = experiment: Inhibition of Plasmodium falciparum FCR3
Plasmodium falciparum [37] = experiment: Inhibition of Plasmodium falciparum F32A
MRC5 [38] = experiment: In Vitro cytotoxicity on MRC-5 cells; format: functional; details: Homo sapiens; outline: as §2

SMILES | Antileishmanial activity (% reduction of parasite load) (Leishmania infantum [2]) [%] | Percent antileishmanial activity (reduction of parasite load) (Leishmania infantum [4]) [%] | cytotoxicity at 12.5 µM (MRC5 [5]) [%] | cytotoxicity at 25 µM (MRC5 [6]) [%] | cytotoxicity at 3.13 µM (MRC5 [7]) [%] | cytotoxicity at 6.25 µM (MRC5 [8]) [%] | IC50 (Plasmodium falciparum [9]) [nM] | IC50 (Plasmodium falciparum [10]) [nM] | IC50 (Plasmodium falciparum [11]) [nM] | IC50 (Plasmodium falciparum [13]) [nM] | IC50 (Plasmodium falciparum [14]) [nM] | Inhibition of parasite multiplication (Trypanosoma brucei [19]) [%] | Inhibition of parasite multiplication (Trypanosoma brucei [20]) [%] | Percent inhibition of parasite multiplication (Trypanosoma brucei [21]) [%] | Parasite growth inhibition (Trypanosoma brucei [22]) [%] | Cytotoxicity (Leishmania infantum [25]) | Cytotoxicity (Leishmania infantum [27]) | Parasite load reduction (Trypanosoma cruzi [28]) [%] | Cytotoxicity (Trypanosoma cruzi [29]) | Cytotoxicity (Trypanosoma cruzi [31]) | also measured
COc1ccc2nc3cc(Cl)ccc3c(NCCCN3CCN(CCCNc4c5ccc(Cl)cc5nc5ccc(OC)cc45)CC3)c2c1 | 0 | 0 | 0 | 0 | 0 | 0 | 12 | 8 | 13 | 17 | 11 | 90 | 100 | 60 | 80 | – | – | – | – | – | Antileishmanial activity (% reduction of parasite load) (Leishmania infantum [1]): 0%; Percent inhibition of Leishmania infantum (Leishmania infantum [3]): 0%; IC50 (Plasmodium falciparum [12]): 18 nM; IC50 (Plasmodium falciparum [15]): 16 nM; T. cruzi parasite load reduction (Trypanosoma cruzi [16]): 0%; Reduction of T. cruzi parasite load (Trypanosoma cruzi [17]): 0%; Reduction of T. cruzi parasite load (Trypanosoma cruzi [18]): 0%; IC50 (Plasmodium falciparum [23]): 13 nM
COc1ccc2nc3cc(Cl)ccc3c(NCCCN(CCCNc3c4ccc(Cl)cc4nc4ccc(OC)cc34)C(=O)CCN3CCCC3)c2c1 | – | – | 65 | 76 | 37 | 39 | – | – | – | 91 | – | 100 | – | 100 | 100 | Toxic | Toxic | 0 | Toxic | Toxic | Cytotoxicity (Leishmania infantum [24]): Toxic; Cytotoxicity (Leishmania infantum [26]): Toxic; Cytotoxicity (Trypanosoma cruzi [30]): Toxic; Cytotoxicity (Trypanosoma brucei [32]): Toxic
COc1ccc2nc3cc(Cl)ccc3c(NCCCN(CCCNc3c4ccc(Cl)cc4nc4ccc(OC)cc34)C(=O)[C@@H](C)NC(=O)OC(C)(C)C)c2c1 | 95 | 99 | 84 | 100 | 81 | 84 | 18 | 89 | 11 | 33 | 66 | 100 | – | 100 | 100 | Toxic | Toxic | 60 | Toxic | Toxic | IC50 (Plasmodium falciparum [12]): 32 nM; IC50 (Plasmodium falciparum [15]): 23 nM; Reduction of T. cruzi parasite load (Trypanosoma cruzi [17]): 95%; IC50 (Plasmodium falciparum [23]): 57 nM
COc1ccc2nc3cc(Cl)ccc3c(NCCCCNCCCNc3c4ccc(Cl)cc4nc4ccc(OC)cc34)c2c1 | – | – | 100 | 100 | 100 | 100 | – | – | – | 61 | – | 100 | 100 | 100 | 100 | Toxic | Toxic | – | Toxic | Toxic | Cytotoxicity (Leishmania infantum [24]): Toxic; Cytotoxicity (Leishmania infantum [26]): Toxic; Cytotoxicity (Trypanosoma cruzi [33]): Toxic; Cytotoxicity (Trypanosoma cruzi [30]): Toxic
COc1ccc2nc3cc(Cl)ccc3c(NCCCN(CCCNc3c4ccc(Cl)cc4nc4ccc(OC)cc34)C(=O)C(NC(=O)OC(C)(C)C)C(C)C)c2c1 (stereo unspecified) | 95 | 99 | 59 | 60 | 43 | 54 | 40 | 57 | 16 | 25 | 83 | 100 | – | 100 | 100 | Toxic | Toxic | 70 | Toxic | Toxic | IC50 (Plasmodium falciparum [12]): 22 nM; IC50 (Plasmodium falciparum [15]): 36 nM; Reduction of T. cruzi parasite load (Trypanosoma cruzi [17]): 90%; IC50 (Plasmodium falciparum [23]): 49 nM
COc1ccc2nc3cc(Cl)ccc3c(NCCCN(CCCNc3c4ccc(Cl)cc4nc4ccc(OC)cc34)C(=O)C(C)NC(=O)OC(C)(C)C)c2c1 (stereo unspecified) | 40 | 60 | 100 | 100 | 0 | 100 | 10 | 66 | 11 | 31 | 35 | 100 | 100 | 100 | 100 | – | Toxic | 0 | Toxic | – | Antileishmanial activity (% reduction of parasite load) (Leishmania infantum [1]): 95%; IC50 (Plasmodium falciparum [15]): 12 nM; Reduction of T. cruzi parasite load (Trypanosoma cruzi [17]): 40%; Reduction of T. cruzi parasite load (Trypanosoma cruzi [18]): 90%; IC50 (Plasmodium falciparum [23]): 22 nM
OC(c1cc(C(F)(F)F)nc2c(C(F)(F)F)cccc12)C1CCCCN1 (stereo unspecified) [MEFLOQUINE] | – | – | – | – | – | – | – | – | – | 6.9 | – | – | – | – | – | – | – | – | – | – | IC50 (Plasmodium falciparum [34]): 40 nM; IC50 (Plasmodium falciparum [35]): 30 nM; IC50 (Plasmodium falciparum [36]): 36 nM; IC50 (Plasmodium falciparum [37]): 62 nM
COc1ccc2nc3cc(Cl)ccc3c(NCCNCCNc3c4ccc(Cl)cc4nc4ccc(OC)cc34)c2c1 | – | – | 100 | 100 | 100 | 100 | – | – | – | 63 | – | 100 | 100 | 100 | 100 | Toxic | Toxic | – | Toxic | Toxic | Cytotoxicity (Leishmania infantum [24]): Toxic; Cytotoxicity (Leishmania infantum [26]): Toxic; Cytotoxicity (Trypanosoma cruzi [33]): Toxic; Cytotoxicity (Trypanosoma cruzi [30]): Toxic
O=C(Cn1ccnc1[N+](=O)[O-])NCc1ccccc1 [BENZNIDAZOLE] | – | – | – | – | – | – | – | – | – | – | – | – | – | – | – | – | – | – | – | – | CC50 (MRC5 [38]): > 50000 nM
COc1ccc2nc3cc(Cl)ccc3c(NCCCCNc3c4ccc(Cl)cc4nc4ccc(OC)cc34)c2c1 | – | – | 100 | 100 | 100 | 100 | – | – | – | 18 | – | 100 | 100 | 100 | 100 | Toxic | Toxic | 90 | Toxic | Toxic | Cytotoxicity (Leishmania infantum [24]): Toxic; Cytotoxicity (Leishmania infantum [26]): Toxic; Cytotoxicity (Trypanosoma cruzi [30]): Toxic

— ChEMBL document CHEMBL1133105, “Antimalarial, antitrypanosomal, and antileishmanial activities and cytotoxicity of bis(9-amino-6-chloro-2-methoxyacridines): influence of the linker” (J Med Chem, 2000)
